Results as given in ChEMBL document CHEMBL3872252, “New bithiazolyl hydrazones: Novel synthesis, characterization and antitubercular evaluation” (Bioorg Med Chem Lett, 2017).
In brackets after ≈: the same amount, converted by molar mass.

Key:
[1] = Antitubercular activity against Mycobacterium tuberculosis H37Ra ATCC 25177 dormant stage infected in human THP1 cells measured on day 12 by nitrate reductase assay; format: functional, THP-1; settings: ATCC 25177, 288 h
[2] = Antitubercular activity against Mycobacterium tuberculosis H37Ra ATCC 25177 active stage infected in human THP1 cells measured on day 8 by nitrate reductase assay; format: functional, THP-1; settings: ATCC 25177, 192 h
[3] = Antitubercular activity against Mycobacterium tuberculosis H37Ra ATCC 25177 active stage measured on day 8 by XTT reduction menadione based two-fold dilution assay; format: functional; settings: ATCC 25177, 192 h
In short: (§1)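 M. tuberculosis H37Ra ATCC 25177 was exposed to 0.7–100 μg/mL in two-fold steps (0.7, 1.5, 3.1 … 100). Active stage was read after 8 days and dormant stage after 12 days of incubation. Inhibition was read by XTT reduction menadione assay (XRMA), absorbance 470 nm. MIC90 is the concentration giving ≥90% inhibition (µg/mL).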

[4] = Antitubercular activity against Mycobacterium tuberculosis H37Ra ATCC 25177 dormant stage measured on day 12 by XTT reduction menadione based two-fold dilution assay; format: functional; settings: ATCC 25177, 288 h; in short: as §1
[5] = Antitubercular activity against Mycobacterium bovis BCG ATCC 35743 active stage measured on day 8 by nitrate reductase based two-fold dilution assay; format: functional, Mycobacterium bovis BCG str. ATCC 35743; settings: Mycobacterium tuberculosis variant bovis BCG, ATCC 35743, 192 h
[6] = Antitubercular activity against Mycobacterium bovis BCG ATCC 35743 dormant stage measured on day 12 by nitrate reductase based two-fold dilution assay; format: functional, Mycobacterium bovis BCG str. ATCC 35743; settings: Mycobacterium tuberculosis variant bovis BCG, ATCC 35743, 288 h
[7] = Cytotoxicity against human THP1 cells by MTT assay; format: toxicity, cell-based, THP-1; settings: for GI50: THP1 cells; for GI90: thp-1
[8] = Cytotoxicity against human MCF7 cells by MTT assay; format: toxicity, cell-based; settings: for GI50: MCF7 cells; for GI90: mcf7
[9] = Cytotoxicity against human HCT116 cells by MTT assay; format: toxicity, cell-based, HCT-116; settings: for GI50: HCT116 cells; for GI90: hct-116
[10] = Selectivity index, ratio of GI50 for human MCF7 cells to MIC90 for Mycobacterium tuberculosis H37Ra ATCC 25177 active stage; format: toxicity, cell-based; settings: read-out: Selectivity Index
In short: (§2)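 Cytotoxicity was measured on human MCF-7, HCT116 and THP-1 cells by MTT assay, with paclitaxel as reference. GI50 is the concentration inhibiting 50% of cell growth. The selectivity index is GI50 for the given cell line divided by MIC90 for the given mycobacterial strain and stage.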

[11] = Selectivity index, ratio of GI50 for human MCF7 cells to MIC90 for Mycobacterium tuberculosis H37Ra ATCC 25177 dormant stage; format: toxicity, cell-based; settings: read-out: Selectivity Index
In short: (§3)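 Cytotoxicity was measured on human MCF-7, HCT116 and THP-1 cells by MTT assay, with paclitaxel as reference. The selectivity index is GI50 for the given cell line divided by MIC90 for the given mycobacterial strain and stage.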

[12] = Selectivity index, ratio of GI50 for human MCF7 cells to MIC90 for Mycobacterium bovis BCG ATCC 35743 active stage; format: toxicity, cell-based; settings: read-out: Selectivity Index; in short: as §2
[13] = Selectivity index, ratio of GI50 for human MCF7 cells to MIC90 for Mycobacterium bovis BCG ATCC 35743 dormant stage; format: toxicity, cell-based; settings: read-out: Selectivity Index; in short: as §3
[14] = Selectivity index, ratio of GI50 for human HCT116 cells to MIC90 for Mycobacterium tuberculosis H37Ra ATCC 25177 active stage; format: toxicity, cell-based, HCT-116; settings: read-out: Selectivity Index; in short: as §2
[15] = Selectivity index, ratio of GI50 for human HCT116 cells to MIC90 for Mycobacterium tuberculosis H37Ra ATCC 25177 dormant stage; format: toxicity, cell-based, HCT-116; settings: read-out: Selectivity Index; in short: as §3
[16] = Selectivity index, ratio of GI50 for human HCT116 cells to MIC90 for Mycobacterium bovis BCG ATCC 35743 active stage; format: toxicity, cell-based, HCT-116; settings: read-out: Selectivity Index; in short: as §2
[17] = Selectivity index, ratio of GI50 for human HCT116 cells to MIC90 for Mycobacterium bovis BCG ATCC 35743 dormant stage; format: toxicity, cell-based, HCT-116; settings: read-out: Selectivity Index; in short: as §3
[18] = Selectivity index, ratio of GI50 for human THP1 cells to MIC90 for Mycobacterium tuberculosis H37Ra ATCC 25177 active stage; format: toxicity, cell-based, THP-1; settings: read-out: Selectivity Index; in short: as §2
[19] = Selectivity index, ratio of GI50 for human THP1 cells to MIC90 for Mycobacterium tuberculosis H37Ra ATCC 25177 dormant stage; format: toxicity, cell-based, THP-1; settings: read-out: Selectivity Index; in short: as §3
[20] = Selectivity index, ratio of GI50 for human THP1 cells to MIC90 for Mycobacterium bovis BCG ATCC 35743 active stage; format: toxicity, cell-based, THP-1; settings: read-out: Selectivity Index; in short: as §2
[21] = Selectivity index, ratio of GI50 for human THP1 cells to MIC90 for Mycobacterium bovis BCG ATCC 35743 dormant stage; format: toxicity, cell-based, THP-1; settings: read-out: Selectivity Index; in short: as §3
Escherichia coli [22] = assay: Growth inhibition of Escherichia coli at 30 ug/ml; format: functional; settings: read-out: GI
Escherichia coli [23] = assay: Growth inhibition of Escherichia coli at 10 ug/ml; format: functional; settings: read-out: GI
Escherichia coli [24] = assay: Growth inhibition of Escherichia coli at 3 ug/ml; format: functional; settings: read-out: GI
In short: (§4)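 Screened against Gram-negative E. coli and P. aeruginosa and Gram-positive S. aureus and B. subtilis. Compound was tested at 3 µg/ml, and the read-out is percent growth inhibition.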

Pseudomonas aeruginosa [25] = assay: Growth inhibition of Pseudomonas aeruginosa at 30 ug/ml; format: functional; settings: read-out: GI
Pseudomonas aeruginosa [26] = assay: Growth inhibition of Pseudomonas aeruginosa at 10 ug/ml; format: functional; settings: read-out: GI
Pseudomonas aeruginosa [27] = assay: Growth inhibition of Pseudomonas aeruginosa at 3 ug/ml; format: functional; settings: read-out: GI; in short: as §4
Staphylococcus aureus [28] = assay: Growth inhibition of Staphylococcus aureus at 30 ug/ml; format: functional; settings: read-out: GI
Staphylococcus aureus [29] = assay: Growth inhibition of Staphylococcus aureus at 10 ug/ml; format: functional; settings: read-out: GI
Staphylococcus aureus [30] = assay: Growth inhibition of Staphylococcus aureus at 3 ug/ml; format: functional; settings: read-out: GI; in short: as §4
Bacillus subtilis [31] = assay: Growth inhibition of Bacillus subtilis at 30 ug/ml; format: functional; settings: read-out: GI
Bacillus subtilis [32] = assay: Growth inhibition of Bacillus subtilis at 10 ug/ml; format: functional; settings: read-out: GI
Bacillus subtilis [33] = assay: Growth inhibition of Bacillus subtilis at 3 ug/ml; format: functional; settings: read-out: GI; in short: as §4

SMILES	MIC90 [1] [µg/mL]	MIC90 [2] [µg/mL]	IC50 [3] [µg/mL]	MIC90 [3] [µg/mL]	IC50 [4] [µg/mL]	MIC90 [4] [µg/mL]	IC50 [5] [µg/mL]	MIC90 [5] [µg/mL]	IC50 [6] [µg/mL]	MIC90 [6] [µg/mL]	GI50 [7] [µg/mL]	GI90 [7] [µg/mL]	GI50 [8] [µg/mL]	GI90 [8] [µg/mL]	GI50 [9] [µg/mL]	GI90 [9] [µg/mL]	selectivity ratio [10]	selectivity ratio [11]	selectivity ratio [12]	selectivity ratio [13]	other results
C/C(=N\Nc1nc(-c2ccccc2)cs1)c1sc(C)nc1C	23.4 (≈ 71.3 µM)	32.5 (≈ 99.1 µM)	0.82 (≈ 2.5 µM)	25.3 (≈ 77.1 µM)	2 (≈ 6.09 µM)	16.5 (≈ 50.1 µM)	11.6 (≈ 35.4 µM)	40.4 (≈ 123 µM)	3.81 (≈ 11.6 µM)	17.2 (≈ 52.4 µM)	> 100	> 100	> 100	> 100	> 100	> 100	4	6	2	26	selectivity ratio [14]: 4; selectivity ratio [15]: 6; selectivity ratio [16]: 2; selectivity ratio [17]: 26; selectivity ratio [18]: 4; selectivity ratio [19]: 6; selectivity ratio [20]: 2; selectivity ratio [21]: 26; inhibition of growth at 30 µg/mL (Escherichia coli [22]): 82.3%; inhibition of growth at 10 µg/mL (Escherichia coli [23]): 83.7%; inhibition of growth at 3 µg/mL (Escherichia coli [24]): 81.8%; inhibition of growth at 30 µg/mL (Pseudomonas aeruginosa [25]): 82.4%; inhibition of growth at 10 µg/mL (Pseudomonas aeruginosa [26]): 84%; inhibition of growth at 3 µg/mL (Pseudomonas aeruginosa [27]): 81.8%; inhibition of growth at 30 µg/mL (Staphylococcus aureus [28]): 81.3%; inhibition of growth at 10 µg/mL (Staphylococcus aureus [29]): 82.8%; inhibition of growth at 3 µg/mL (Staphylococcus aureus [30]): 80.7%; inhibition of growth at 30 µg/mL (Bacillus subtilis [31]): 79.9%; inhibition of growth at 10 µg/mL (Bacillus subtilis [32]): 81.5%; inhibition of growth at 3 µg/mL (Bacillus subtilis [33]): 79.2%
C/C(=N\Nc1nc(-c2ccc(Cl)cc2)cs1)c1sc(C)nc1C	> 100	> 100	11.9 (≈ 32.8 µM)	> 100	9.02 (≈ 24.9 µM)	> 100	1.95 (≈ 5.37 µM)	16.1 (≈ 44.2 µM)	3.06 (≈ 8.43 µM)	17 (≈ 46.7 µM)	> 100	> 100	> 100	> 100	> 100	> 100	3	1	6	6	selectivity ratio [14]: 3; selectivity ratio [15]: 1; selectivity ratio [16]: 6; selectivity ratio [17]: 6; selectivity ratio [18]: 3; selectivity ratio [19]: 1; selectivity ratio [20]: 6; selectivity ratio [21]: 6; inhibition of growth at 30 µg/mL (Escherichia coli [22]): 68.4%; inhibition of growth at 10 µg/mL (Escherichia coli [23]): 63.9%; inhibition of growth at 3 µg/mL (Escherichia coli [24]): 54%; inhibition of growth at 30 µg/mL (Pseudomonas aeruginosa [25]): 66.9%; inhibition of growth at 10 µg/mL (Pseudomonas aeruginosa [26]): 61.6%; inhibition of growth at 3 µg/mL (Pseudomonas aeruginosa [27]): 50.9%; inhibition of growth at 30 µg/mL (Staphylococcus aureus [28]): 66.3%; inhibition of growth at 10 µg/mL (Staphylococcus aureus [29]): 61.7%; inhibition of growth at 3 µg/mL (Staphylococcus aureus [30]): 50.9%; inhibition of growth at 30 µg/mL (Bacillus subtilis [31]): 63.8%; inhibition of growth at 10 µg/mL (Bacillus subtilis [32]): 58.9%; inhibition of growth at 3 µg/mL (Bacillus subtilis [33]): 47.1%
C/C(=N\NC(N)=S)c1sc(C)nc1C	> 100	> 100	0.21 (≈ 0.92 µM)	> 100	0.19 (≈ 0.832 µM)	30.5 (≈ 134 µM)	4.42 (≈ 19.4 µM)	> 100	5.09 (≈ 22.3 µM)	> 100	> 100	> 100	> 100	> 100	> 100	> 100	1	3	1	1	selectivity ratio [14]: 1; selectivity ratio [15]: 3; selectivity ratio [16]: 1; selectivity ratio [17]: 1; selectivity ratio [18]: 1; selectivity ratio [19]: 3; selectivity ratio [20]: 1; selectivity ratio [21]: 1; inhibition of growth at 30 µg/mL (Escherichia coli [22]): 85%; inhibition of growth at 10 µg/mL (Escherichia coli [23]): 76.8%; inhibition of growth at 3 µg/mL (Escherichia coli [24]): 66.4%; inhibition of growth at 30 µg/mL (Pseudomonas aeruginosa [25]): 85.4%; inhibition of growth at 10 µg/mL (Pseudomonas aeruginosa [26]): 76.3%; inhibition of growth at 3 µg/mL (Pseudomonas aeruginosa [27]): 64.7%; inhibition of growth at 30 µg/mL (Staphylococcus aureus [28]): 84.2%; inhibition of growth at 10 µg/mL (Staphylococcus aureus [29]): 75.4%; inhibition of growth at 3 µg/mL (Staphylococcus aureus [30]): 64.2%; inhibition of growth at 30 µg/mL (Bacillus subtilis [31]): 82.9%; inhibition of growth at 10 µg/mL (Bacillus subtilis [32]): 73.5%; inhibition of growth at 3 µg/mL (Bacillus subtilis [33]): 61.5%
C/C(=N\Nc1nc(-c2ccc(Cl)cc2)cs1)c1sc(-c2ccccc2)nc1C	> 100	> 100	0.12 (≈ 0.282 µM)	> 100	0.24 (≈ 0.565 µM)	> 100	17 (≈ 40 µM)	77.8 (≈ 183 µM)	26.6 (≈ 62.5 µM)	83.7 (≈ 197 µM)	> 100	> 100	> 100	> 100	> 100	> 100	1	1	1	1	selectivity ratio [14]: 1; selectivity ratio [15]: 1; selectivity ratio [16]: 1; selectivity ratio [17]: 1; selectivity ratio [18]: 1; selectivity ratio [19]: 1; selectivity ratio [20]: 1; selectivity ratio [21]: 1; inhibition of growth at 30 µg/mL (Escherichia coli [22]): 89.7%; inhibition of growth at 10 µg/mL (Escherichia coli [23]): 80.4%; inhibition of growth at 3 µg/mL (Escherichia coli [24]): 69.1%; inhibition of growth at 30 µg/mL (Pseudomonas aeruginosa [25]): 90.6%; inhibition of growth at 10 µg/mL (Pseudomonas aeruginosa [26]): 80.3%; inhibition of growth at 3 µg/mL (Pseudomonas aeruginosa [27]): 67.7%; inhibition of growth at 30 µg/mL (Staphylococcus aureus [28]): 89.2%; inhibition of growth at 10 µg/mL (Staphylococcus aureus [29]): 79.3%; inhibition of growth at 3 µg/mL (Staphylococcus aureus [30]): 67.1%; inhibition of growth at 30 µg/mL (Bacillus subtilis [31]): 88.4%; inhibition of growth at 10 µg/mL (Bacillus subtilis [32]): 77.7%; inhibition of growth at 3 µg/mL (Bacillus subtilis [33]): 64.5%
